From the M2OR odorant receptor database

Columns and labels:
Details in all cases: stereoisomer not certain
[1] = biological target: T1, UniProt A2ATE5
T1 sequence (whole entry): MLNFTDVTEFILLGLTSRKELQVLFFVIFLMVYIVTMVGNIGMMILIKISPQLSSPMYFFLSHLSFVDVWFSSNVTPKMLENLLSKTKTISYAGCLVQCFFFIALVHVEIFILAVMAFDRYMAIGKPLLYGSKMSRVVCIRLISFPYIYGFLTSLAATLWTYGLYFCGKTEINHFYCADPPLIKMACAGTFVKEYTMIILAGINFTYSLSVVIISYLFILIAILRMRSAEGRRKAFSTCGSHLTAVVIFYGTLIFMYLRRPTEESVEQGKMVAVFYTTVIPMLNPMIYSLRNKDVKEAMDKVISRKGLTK
Outline: (§1)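 Whether a receptor–molecule pair is responsive (active) rests on the original authors' judgment that its measured signal was statistically different from baseline. Pairs without that judgment are non-responsive (inactive). Sources used varied assay methods, commonly transient luciferase assays in mammalian cell lines.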

[2] = biological target: T2, UniProt A2AVB0
T2 sequence (whole entry): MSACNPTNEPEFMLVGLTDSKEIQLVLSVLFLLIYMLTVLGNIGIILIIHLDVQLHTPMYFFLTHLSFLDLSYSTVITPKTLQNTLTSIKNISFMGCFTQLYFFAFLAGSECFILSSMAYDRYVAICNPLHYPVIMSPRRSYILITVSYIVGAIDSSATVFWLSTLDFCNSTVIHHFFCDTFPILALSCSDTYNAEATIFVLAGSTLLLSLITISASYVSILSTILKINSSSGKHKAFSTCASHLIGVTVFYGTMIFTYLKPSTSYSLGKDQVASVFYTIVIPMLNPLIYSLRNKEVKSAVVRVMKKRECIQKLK
Outline: as §1

[3] = biological target: T3, UniProt E9PVX1
T3 sequence (whole entry): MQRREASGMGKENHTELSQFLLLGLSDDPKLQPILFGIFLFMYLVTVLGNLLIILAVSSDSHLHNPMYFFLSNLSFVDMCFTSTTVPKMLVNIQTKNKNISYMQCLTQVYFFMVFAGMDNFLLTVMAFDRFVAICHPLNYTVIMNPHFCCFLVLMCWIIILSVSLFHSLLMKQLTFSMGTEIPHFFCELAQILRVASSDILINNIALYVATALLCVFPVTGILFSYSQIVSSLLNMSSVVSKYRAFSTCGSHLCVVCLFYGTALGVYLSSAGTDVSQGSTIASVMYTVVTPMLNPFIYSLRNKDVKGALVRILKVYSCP
Outline: as §1

[4] = biological target: T4, UniProt E9PZ66
T4 sequence (whole entry): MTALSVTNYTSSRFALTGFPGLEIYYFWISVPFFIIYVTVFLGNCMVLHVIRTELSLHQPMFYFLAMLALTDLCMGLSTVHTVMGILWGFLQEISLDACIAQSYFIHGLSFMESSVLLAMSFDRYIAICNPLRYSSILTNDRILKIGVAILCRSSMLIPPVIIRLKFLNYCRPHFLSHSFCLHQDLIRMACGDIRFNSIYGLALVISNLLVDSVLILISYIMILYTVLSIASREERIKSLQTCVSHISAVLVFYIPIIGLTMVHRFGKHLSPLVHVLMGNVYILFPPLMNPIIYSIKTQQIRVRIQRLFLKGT
Outline: as §1

[5] = biological target: T5, UniProt E9Q4X7
T5 sequence (whole entry): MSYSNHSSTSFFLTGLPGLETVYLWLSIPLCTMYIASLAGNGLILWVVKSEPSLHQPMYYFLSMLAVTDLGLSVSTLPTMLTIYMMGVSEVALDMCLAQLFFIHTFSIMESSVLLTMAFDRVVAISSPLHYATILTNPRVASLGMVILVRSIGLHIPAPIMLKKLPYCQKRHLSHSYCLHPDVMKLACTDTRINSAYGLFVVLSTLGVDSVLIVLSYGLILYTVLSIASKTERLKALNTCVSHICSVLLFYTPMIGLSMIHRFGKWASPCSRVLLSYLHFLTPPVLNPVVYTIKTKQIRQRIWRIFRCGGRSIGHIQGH
Outline: as §1

[6] = biological target: T6, UniProt E9Q546
T6 sequence (whole entry): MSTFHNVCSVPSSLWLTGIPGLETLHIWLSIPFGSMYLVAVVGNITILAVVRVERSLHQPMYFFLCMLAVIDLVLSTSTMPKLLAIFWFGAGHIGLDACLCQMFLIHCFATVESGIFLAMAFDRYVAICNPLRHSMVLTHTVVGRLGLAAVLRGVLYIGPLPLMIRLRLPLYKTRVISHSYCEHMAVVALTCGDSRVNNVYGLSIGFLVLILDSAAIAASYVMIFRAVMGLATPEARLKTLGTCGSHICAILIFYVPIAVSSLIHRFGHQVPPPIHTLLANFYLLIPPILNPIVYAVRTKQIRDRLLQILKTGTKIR
Outline: as §1

[7] = biological target: T7, UniProt E9Q6Z7
T7 sequence (whole entry): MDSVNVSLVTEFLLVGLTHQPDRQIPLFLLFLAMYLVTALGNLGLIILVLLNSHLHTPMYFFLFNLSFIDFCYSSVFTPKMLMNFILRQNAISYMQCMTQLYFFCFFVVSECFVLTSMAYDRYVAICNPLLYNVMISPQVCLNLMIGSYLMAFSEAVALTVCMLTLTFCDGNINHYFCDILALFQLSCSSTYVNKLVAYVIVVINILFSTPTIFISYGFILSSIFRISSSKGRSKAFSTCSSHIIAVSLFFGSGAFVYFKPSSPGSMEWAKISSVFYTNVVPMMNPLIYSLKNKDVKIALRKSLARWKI
Outline: as §1

[8] = biological target: T8, UniProt E9Q9Z6
T8 sequence (whole entry): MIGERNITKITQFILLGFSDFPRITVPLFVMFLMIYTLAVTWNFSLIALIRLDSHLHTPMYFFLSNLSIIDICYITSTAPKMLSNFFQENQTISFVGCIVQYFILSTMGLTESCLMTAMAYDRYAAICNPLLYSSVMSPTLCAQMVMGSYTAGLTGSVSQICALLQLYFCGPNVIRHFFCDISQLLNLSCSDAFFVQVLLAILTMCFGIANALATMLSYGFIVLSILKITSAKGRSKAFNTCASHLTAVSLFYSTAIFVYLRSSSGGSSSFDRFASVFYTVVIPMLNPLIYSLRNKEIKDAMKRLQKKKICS
Outline: as §1
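Further: active if original authors judged signal statistically different from baseline.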

Row | Structure (SMILES) | odorant receptor agonist call [1] | odorant receptor agonist call [2] | odorant receptor agonist call [3] | odorant receptor agonist call [4] | odorant receptor agonist call [5] | odorant receptor agonist call [6] | odorant receptor agonist call [7] | odorant receptor agonist call [8]
1 | OCCc1ccccc1 | inactive | inactive | inactive | inactive | inactive | inactive | inactive | –
2 | CCCCCC(C=O)=Cc1ccccc1 | inactive | inactive | inactive | inactive | inactive | inactive | inactive | –
3 | CC1CC=CCCCCCCCCCC(=O)C1 (configuration not stated) | inactive | inactive | inactive | inactive | inactive | inactive | inactive | active
4 | OCCCCCCCCCO | inactive | inactive | inactive | inactive | inactive | inactive | inactive | –
5 | CC(=O)OC1(C)CCC23CC1C(C)(C)C2CCC3C (configuration not stated) | inactive | inactive | inactive | inactive | inactive | inactive | inactive | –
6 | CC(C)CS | inactive | inactive | inactive | inactive | inactive | inactive | inactive | –
7 | CCN(CC)CC | inactive | inactive | inactive | inactive | inactive | inactive | inactive | –
8 | C=CC(=O)CCCCC | inactive | inactive | inactive | inactive | inactive | inactive | inactive | –
